Converted amounts (≈) assume the structure as drawn.

Consider five compounds from ChEMBL document CHEMBL4130397, “Tulongicin, an Antibacterial Tri-Indole Alkaloid from a Deep-Water Topsentia sp. Sponge” (J Nat Prod, 2017).

The subject of experiment [1] is Staphylococcus aureus. Put plainly: Antibacterial activity against Staphylococcus aureus ATCC 29213 by CLSI method. In kind it is functional. The procedure, abridged:
(§1)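 Broth MIC per CLSI guidelines against ATCC strains; each compound tested in duplicate in at least two independent experiments; top concentration tested 100 μg/mL.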

Experiment [2] relates to Human immunodeficiency virus 1. The experiment in a line: Antiviral activity against ENV pseudotyped CCR5-tropic HIV1 isolate YU2 infected in human TZM-bl cells after 24 hrs by luciferase reporter gene assay. In kind it is functional, organism-based. The settings on record: Human immunodeficiency virus 1, isolate YU2, TZM-bl. For orientation: Reporter assays use an easily measured gene product as a stand-in for the process of interest.

Experiment [3] relates to Human immunodeficiency virus 1. The experiment in a line: Antiviral activity against ENV pseudotyped CXCR4-tropic HIV1 HxB2 infected in human TZM-bl cells after 24 hrs by luciferase reporter gene assay. In kind it is functional, organism-based. The conditions noted are these: Human immunodeficiency virus 1, M:B_HXB2R.
The test system of experiment [4] is Escherichia coli. The experiment in a line: Antibacterial activity against Escherichia coli ATCC 25922 by CLSI method. It counts as functional. The procedure, abridged:
as §1

Experiment [5] deals with BSC-1. The experiment in a line: Cytotoxicity against African green monkey BSC1 cells. It counts as cell-based. The conditions noted are these: Chlorocebus aethiops.
Experiment [6] relates to HCT-116. The experiment in a line: Cytotoxicity against human HCT116 cells. It counts as cell-based.

The term MIC denotes the least concentration at which growth counts as inhibited. The compound `Cc1onc(-c2ccccc2)c1C(=O)N[C@@H]1C(=O)N2[C@@H]1SC(C)(C)[C@@H]2C(=O)O` [OXACILLIN] displayed an MIC in experiment [1] of 0.25 µg/mL (≈ 0.623 µM).

For orientation: IC50 means the concentration that inhibits the measured activity by half. As to `O[C@H](C1=NC[C@H](c2c[nH]c3cc(Br)ccc23)N1)c1c[nH]c2cc(Br)ccc12`, the IC50 was 3.5 µM in experiment [2], 4.5 µM in experiment [3], 93 µM in experiment [5] and 16 µM in experiment [6]. Moreover, the MIC in experiment [1] was 3.7 µg/mL (≈ 7.58 µM); in experiment [4], 100 µg/mL (≈ 205 µM).

In the case of `Brc1ccc2c(C(C3=NC[C@H](c4c[nH]c5cc(Br)ccc45)N3)c3c[nH]c4cc(Br)ccc34)c[nH]c2c1`, the IC50 worked out at 3.9 µM in experiment [2], 2.7 µM in experiment [3], 46 µM in experiment [5] and 10 µM in experiment [6]. Besides, the minimum inhibitory concentration (MIC) in experiment [1] is 1.2 µg/mL (≈ 1.8 µM); in experiment [4] it was more than 100 µg/mL.

In experiment [4], GENTAMICIN displayed a minimal inhibitory concentration (MIC) of 1 µg/mL.

As to `O=C(C1=NC[C@H](c2c[nH]c3cc(Br)ccc23)N1)c1c[nH]c2cc(Br)ccc12`, the IC50 in experiment [2] turned out to be 9.5 µM; in experiment [3], 12 µM; in experiment [5] it was 31 µM; in experiment [6], 27 µM. Further, the MIC in experiment [1] was 1.1 µg/mL (≈ 2.26 µM); in experiment [4] it was more than 100 µg/mL.
